Common to all, as to assay type: functional
Test [1] deals with Mus musculus. Put plainly: Evaluation of hypothermia (after 1h) resulting from iv administration of compound at dose 20 mg/kg. The method in brief:
(§1)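 Male ICR mice (22-30 g), housed in the laboratory 24 h before treatment; ambient 21-24 °C recorded. Rectal temperature was taken by thermistor probe (inserted 25 mm) just before iv injection of vehicle or drug (0.1 mL/10 g), then at 10-min intervals to 60 min. Value is the pre-injection minus 60-min temperature difference. At least six mice per dose.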

Test [2] deals with Mus musculus. Put plainly: Evaluation of spontaneous activity administered by iv route in mice. The essentials: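 Male ICR mice (22-30 g), housed 24 h before treatment. Given vehicle or drug iv (0.1 mL/10 g), then immediately placed singly in photocell activity chambers; beam interruptions counted for 10 min. Counts expressed as percent of vehicle control. ED50 (mg/kg) with 95% confidence limits by Litchfield-Wilcoxon method. At least six mice per dose.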

In test [3] the test system is Mus musculus. Put plainly: Evaluation of hypothermia (after 1h) resulting from iv administration of compound at dose 10 mg/kg. The method in brief: as §1
Test [4] deals with Mus musculus. Put plainly: Evaluation of hypothermia (after 1h) resulting from iv administration of compound at dose 30 mg/kg. The method in brief:
as §1

Test [5] deals with Mus musculus. In words: Evaluation of hypothermia (after 1h) resulting from iv administration of compound at dose 60 mg/kg. The essentials:
as §1

Test [6] deals with Mus musculus. Put plainly: Evaluation of hypothermia (after 1h) resulting from iv administration of compound at dose 100 mg/kg. The method in brief:
as §1

Test [7] deals with Mus musculus. In words: Evaluation of hypothermia (after 1h) resulting from iv administration of compound at dose 40 mg/kg. The essentials: as §1
Test [8] deals with Mus musculus. Put plainly: Evaluation of hypothermia (after 1h) resulting from iv administration of compound at dose 5 mg/kg. The method in brief:
as §1

Regarding `CCCCCc1cc(O)c2c(c1)OC(C)(C)[C@@H]1CC=C(Cc3ccccc3)CC21` (stereo partly drawn), the Hypothermic effect stood at 0.9 in the test on Mus musculus [1], 1.3 in the test on Mus musculus [3], 1.1 in the test with Mus musculus [4] and 1.5 with Mus musculus [5]. The ED50 in the test on Mus musculus [2] was found to be 32 mg/kg.
Turning to `CCCCCc1cc(O)c2c(c1)OC(C)(C)[C@@H]1CC=C(c3ccccc3)CC21` (stereo partly drawn), the results for the Hypothermic effect with Mus musculus [6], with Mus musculus [4] and with Mus musculus [5] were 2.2, 1.6 and 0.3, respectively. This molecule also yielded an ED50 in the test with Mus musculus [2] of 67 mg/kg.
Consider `CCCCCc1cc(O)c2c(c1)OC(C)(C)[C@@H]1CC=C(CCCC)CC21` (stereo partly drawn), for which, in the test with Mus musculus [2], the ED50 came to 32 mg/kg. The results for the Hypothermic effect in the test on Mus musculus [3], with Mus musculus [4] and in the test on Mus musculus [5] were 0.3, 4.3 and 5, respectively.
Consider `CCCCCc1cc(O)c2c(c1)OC(C)(C)[C@@H]1CC=C(CCc3ccccc3)CC21` (stereo partly drawn), for which the Hypothermic effect in the test on Mus musculus [7] is recorded as 0.3; in the test with Mus musculus [4], 0.3; in the test on Mus musculus [5], 0.9. This molecule also registered an ED50 in the test with Mus musculus [2] of 43 mg/kg.
As to `CCCCCc1cc(O)c2c(c1)OC(C)(C)[C@@H]1CC=C(C(C)C)CC21` (stereo partly drawn), the Hypothermic effect with Mus musculus [1] is 1.2; with Mus musculus [4], 0.8; in the test on Mus musculus [5], 1.3. The molecule also returned a median effective dose (ED50) with Mus musculus [2] of 26 mg/kg.
In the case of `CCCCCc1cc(O)c2c(c1)OC(C)(C)[C@@H]1CC=C(C)CC21` (stereo partly drawn), the Hypothermic effect is given as 0.9 with Mus musculus [8], 3.4 in the test with Mus musculus [1] and 1 with Mus musculus [3]. In addition, in the test with Mus musculus [2], the ED50 is 7.1 mg/kg.
In turn, `CCCCCc1cc(O)c2c(c1)OC(C)(C)[C@@H]1CC=C(C(O)CC)CC21` (stereo partly drawn) yielded an ED50 with Mus musculus [2] of 39 mg/kg. Further, the Hypothermic effect was 0.4 in the test with Mus musculus [3], -0.2 in the test on Mus musculus [4] and 1.3 in the test with Mus musculus [5].
In the case of `CCCCCc1cc(O)c2c(c1)OC(C)(C)[C@@H]1CC=C(C(C)O)CC21` (stereo partly drawn), the results for the Hypothermic effect in the test on Mus musculus [1], in the test on Mus musculus [7] and in the test with Mus musculus [4] were 0, 1.3 and 0.8, respectively. In the test with Mus musculus [2], the ED50 is 27 mg/kg.

The record behind these values is ChEMBL document CHEMBL1122641, “Synthesis and pharmacological activity of some 9-substituted delta 8-tetrahydrocannabinol analogues” (1984).
